# Measurements as given in ChEMBL document CHEMBL4270530, “Surmounting the resistance against EGFR inhibitors through the development of thieno[2,3-d]pyrimidine-based dual EGFR/HER2 inhibitors” (Eur J Med Chem, 2018).
# pIC50: −log10 of the molar value. The source made the active and inactive calls. No cut-off for these calls is given here.
# Key:
# MDA-MB-361 [1] = experiment: Cytotoxicity against human MDA-MB-361 cells over expressing HER2 assessed as reduction in cell viability after 72 hrs by sulforhodamine B assay; assay type: functional, cell-based; details: MDA-MB-361, 72 h
# How it was run: (§1)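 Cells seeded and grown 24 h, then exposed to 0.1% DMSO vehicle or 0.3125-20 μM compound for 72 h. Fixed with ice-cold 50% TCA (1 h, 4 °C), stained with 0.4% SRB 30 min at room temperature, dye solubilized in 10 mM tris base pH 10.5, OD read at 560 nm. Survival fraction = OD treated/OD vehicle; IC50 from triplicates of at least two independent experiments, mean ± SD.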
# A-431 = experiment: Cytotoxicity against human A431 cells over expressing EGFR assessed as reduction in cell viability after 72 hrs by sulforhodamine B assay; assay type: functional, cell-based; details: A-431, 72 h; how it was run: as §1
# NCI-H1975 [2] = experiment: Cytotoxicity against human NCI-H1975 cells harboring EGFR T790M mutant assessed as reduction in cell viability after 72 hrs by sulforhodamine B assay; assay type: functional, cell-based; details: NCI-H1975, 72 h; how it was run: as §1
# SK-BR-3 = experiment: Cytotoxicity against human SKBR3 cells over expressing HER2 assessed as reduction in cell viability after 72 hrs by sulforhodamine B assay; assay type: functional, cell-based; details: SK-BR-3, 72 h; how it was run: as §1
# [3] = biological target: T1, Epidermal growth factor receptor (Homo sapiens, UniProt P00533); experiment: Inhibition of EGF-induced EGFR signalling in EGFR over-expressing human A431 cells assessed as reduction in AKT phosphorylation at S473 residue at 5 to 20 uM pretreated for 3 hrs followed by EGF-stimulation and measured after 10 mins by Western blot analysis
# How it was run: (§2)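 Overnight serum-starved A431 cells given indicated concentrations for 3 h, then 50 ng/ml EGF for 10 min. HEPES-buffer lysates resolved on 12% SDS-PAGE, transferred to nitrocellulose, blocked in 5% milk/TBST, probed with primary and HRP secondary antibodies, chemiluminescence read-out.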
# [4] = biological target: T1, Epidermal growth factor receptor; experiment: Inhibition of recombinant human C-terminal His-tagged/N-terminal GST-tagged EGFR (668 to 1210 residues) expressed in baculovirus infected Sf9 cells using Poly-(Glu, Tyr) as substrate measured after 45 minutes by Kinase-Glo luminescent assay
# [5] = biological target: T2, Receptor tyrosine-protein kinase erbB-2 (Homo sapiens, UniProt P04626); experiment: Inhibition of recombinant human N-terminal GST-tagged HER2 (679 to 1255 residues) expressed in baculovirus infected Sf9 cells using Poly-(Glu, Tyr) as substrate measured after 45 minutes by Kinase-Glo luminescent assay
# [6] = biological target: T1, Epidermal growth factor receptor; experiment: Inhibition of EGF-induced EGFR signalling in EGFR over-expressing human A431 cells assessed as reduction in p70S6K phosphorylation at T389 residue at 5 to 20 uM pretreated for 3 hrs followed by EGF-stimulation and measured after 10 mins by Western blot analysis; how it was run: as §2
# [7] = biological target: T1, Epidermal growth factor receptor; experiment: Inhibition of EGF-induced EGFR signalling in EGFR over-expressing human A431 cells assessed as reduction in ribosomal S6 phosphorylation at S235/236 residue at 5 to 20 uM pretreated for 3 hrs followed by EGF-stimulation and measured after 10 mins by Western blot analysis; how it was run: as §2
# [8] = biological target: T1, Epidermal growth factor receptor; experiment: Inhibition of EGF-induced EGFR phosphorylation at Y1068 residues in EGFR over-expressing human A431 cells pretreated for 3 hrs followed by EGF-stimulation and measured after 10 mins by Western blot analysis; how it was run: as §2
# [9] = tested on: Epidermal growth factor receptor (Homo sapiens), P00533 [T790M]; experiment: Inhibition of EGFR T790M mutant in human NCI-H1975 cells assessed as reduction in p70S6K phosphorylation at T389 residue after 72 hrs by Western blot analysis; assay type: cell-based
# How it was run: (§3)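 Unstimulated NCI-H1975 cells exposed to indicated concentrations for 72 h. Lysates in HEPES buffer run on 12% SDS-PAGE, blotted to nitrocellulose and probed for AKT/S6K/S6 signalling with chemiluminescent detection; β-actin loading control.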
# [10] = tested on: Epidermal growth factor receptor (Homo sapiens), P00533 [T790M]; experiment: Inhibition of EGFR T790M mutant in human NCI-H1975 cells assessed as reduction in ribosomal S6 phosphorylation at S235/236 residue after 72 hrs by Western blot analysis; assay type: cell-based; how it was run: as §3
# [11] = tested on: Epidermal growth factor receptor (Homo sapiens), P00533 [T790M]; experiment: Inhibition of EGF-induced EGFR T790M mutant phosphorylation in human NCI-H1975 cells at 2.5 to 10 uM pretreated for 2.5 hrs followed by EGF-stimulation and measured after 10 mins by Western blot analysis; assay type: cell-based
# How it was run: (§4)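 Serum-starved overnight NCI-H1975 cells preincubated 2.5 h with compound, then stimulated with 50 ng/ml EGF for 10 min. Lysed in HEPES buffer, protein quantified, 12% SDS-PAGE, nitrocellulose transfer, milk blocking, HRP secondary, chemiluminescent detection.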
# [12] = tested on: Epidermal growth factor receptor (Homo sapiens), P00533 [T790M]; experiment: Inhibition of EGF-induced EGFR T790M mutant in human NCI-H1975 cells assessed as reduction in ribosomal S6 phosphorylation at S235/236 residue at 2.5 to 10 uM pretreated for 2.5 hrs followed by EGF-stimulation and measured after 10 mins by Western blot analysis; assay type: cell-based; how it was run: as §4
# [13] = tested on: Epidermal growth factor receptor (Homo sapiens), P00533 [T790M]; experiment: Inhibition of EGF-induced EGFR T790M mutant in human NCI-H1975 cells assessed as reduction in p70S6K phosphorylation at T389 residue at 2.5 to 10 uM pretreated for 2.5 hrs followed by EGF-stimulation and measured after 10 mins by Western blot analysis; assay type: cell-based; how it was run: as §4
# NCI-H1975 [14] = experiment: Induction of apoptosis in human NCI-H1975 cells harboring EGFR T790M mutant assessed as increase in necrotic cells at 2.5 to 10 uM after 72 hrs by Annexin-V-FITC/propidium iodide staining based flow cytometry; assay type: functional, cell-based
# How it was run: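 NCI-H1975 cells grown in RPMI-1640 with 2 mM L-glutamine and 10% FBS, exposed 72 h to indicated concentrations. Harvested, ethanol-fixed on ice, PI-stained overnight at 4 °C. Flow cytometry on 20 000 cells/sample gave percent live, early apoptotic and late apoptotic/necrotic cells.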
# [15] = biological target: T1, Epidermal growth factor receptor; experiment: Inhibition of EGF-induced EGFR signalling in EGFR over-expressing human A431 cells assessed as reduction in AKT phosphorylation at S473 residue at 2.5 to 10 uM pretreated for 3 hrs followed by EGF-stimulation and measured after 10 mins by Western blot analysis; how it was run: as §2
# [16] = biological target: T1, Epidermal growth factor receptor; experiment: Inhibition of EGF-induced EGFR signalling in EGFR over-expressing human A431 cells assessed as reduction in p70S6K phosphorylation at T389 residue at 2.5 to 10 uM pretreated for 3 hrs followed by EGF-stimulation and measured after 10 mins by Western blot analysis; how it was run: as §2
# [17] = tested on: Epidermal growth factor receptor (Homo sapiens), P00533 [T790M]; experiment: Inhibition of EGFR T790M mutant in human NCI-H1975 cells assessed as reduction in AKT phosphorylation at S473 residue after 72 hrs by Western blot analysis; assay type: cell-based; how it was run: as §3
# [18] = biological target: T1, Epidermal growth factor receptor; experiment: Inhibition of EGF-induced EGFR signalling in EGFR over-expressing human A431 cells assessed as reduction in ribosomal S6 phosphorylation at S235/236 residue at 2.5 to 10 uM pretreated for 3 hrs followed by EGF-stimulation and measured after 10 mins by Western blot analysis; how it was run: as §2
# NCI-H1975 [19] = experiment: Induction of apoptosis in human NCI-H1975 cells harboring EGFR T790M mutant assessed as increase in apoptotic cells at 2.5 to 10 uM after 72 hrs by Annexin-V-FITC/propidium iodide staining based flow cytometry; assay type: functional, cell-based
# [20] = tested on: Epidermal growth factor receptor (Homo sapiens), P00533 [T790M]; experiment: Inhibition of EGF-induced EGFR T790M mutant in human NCI-H1975 cells assessed as reduction in AKT phosphorylation at S473 residue at 2.5 to 10 uM pretreated for 2.5 hrs followed by EGF-stimulation and measured after 10 mins by Western blot analysis; assay type: cell-based; how it was run: as §4
# MDA-MB-361 [21] = experiment: Induction of apoptosis in human MDA-MB-361 cells after 24 hrs by Annexin-V-FITC/propidium iodide staining based flow cytometry; assay type: functional, cell-based
# [22] = biological target: T2, Receptor tyrosine-protein kinase erbB-2; experiment: Inhibition of HER2 signalling in HER2 over-expressing human SKBR3 cells assessed as reduction in S6 phosphorylation at S235/236 residue at 2.5 to 10 uM after 72 hrs by Western blot analysis
# How it was run: (§5)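 SKBr3 cells (DMEM, 10% FBS) treated 72 h at indicated concentrations. HEPES-buffer lysates on 12% SDS-PAGE, nitrocellulose transfer, 5% milk/TBST block, immunoblotted for AKT/mTOR/S6 with HRP secondary and chemiluminescence; β-actin loading control.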
# [23] = biological target: T2, Receptor tyrosine-protein kinase erbB-2; experiment: Inhibition of HER2 signalling in HER2 over-expressing human SKBR3 cells assessed as reduction in mTOR phosphorylation at S2448 residue at 2.5 to 10 uM after 72 hrs by Western blot analysis; how it was run: as §5
# [24] = biological target: T2, Receptor tyrosine-protein kinase erbB-2; experiment: Inhibition of HER2 signalling in HER2 over-expressing human SKBR3 cells assessed as reduction in AKT phosphorylation at S473 residue at 2.5 to 10 uM after 72 hrs by Western blot analysis; how it was run: as §5
# T2 sequence (P04626 whole entry, the tested form may be a part): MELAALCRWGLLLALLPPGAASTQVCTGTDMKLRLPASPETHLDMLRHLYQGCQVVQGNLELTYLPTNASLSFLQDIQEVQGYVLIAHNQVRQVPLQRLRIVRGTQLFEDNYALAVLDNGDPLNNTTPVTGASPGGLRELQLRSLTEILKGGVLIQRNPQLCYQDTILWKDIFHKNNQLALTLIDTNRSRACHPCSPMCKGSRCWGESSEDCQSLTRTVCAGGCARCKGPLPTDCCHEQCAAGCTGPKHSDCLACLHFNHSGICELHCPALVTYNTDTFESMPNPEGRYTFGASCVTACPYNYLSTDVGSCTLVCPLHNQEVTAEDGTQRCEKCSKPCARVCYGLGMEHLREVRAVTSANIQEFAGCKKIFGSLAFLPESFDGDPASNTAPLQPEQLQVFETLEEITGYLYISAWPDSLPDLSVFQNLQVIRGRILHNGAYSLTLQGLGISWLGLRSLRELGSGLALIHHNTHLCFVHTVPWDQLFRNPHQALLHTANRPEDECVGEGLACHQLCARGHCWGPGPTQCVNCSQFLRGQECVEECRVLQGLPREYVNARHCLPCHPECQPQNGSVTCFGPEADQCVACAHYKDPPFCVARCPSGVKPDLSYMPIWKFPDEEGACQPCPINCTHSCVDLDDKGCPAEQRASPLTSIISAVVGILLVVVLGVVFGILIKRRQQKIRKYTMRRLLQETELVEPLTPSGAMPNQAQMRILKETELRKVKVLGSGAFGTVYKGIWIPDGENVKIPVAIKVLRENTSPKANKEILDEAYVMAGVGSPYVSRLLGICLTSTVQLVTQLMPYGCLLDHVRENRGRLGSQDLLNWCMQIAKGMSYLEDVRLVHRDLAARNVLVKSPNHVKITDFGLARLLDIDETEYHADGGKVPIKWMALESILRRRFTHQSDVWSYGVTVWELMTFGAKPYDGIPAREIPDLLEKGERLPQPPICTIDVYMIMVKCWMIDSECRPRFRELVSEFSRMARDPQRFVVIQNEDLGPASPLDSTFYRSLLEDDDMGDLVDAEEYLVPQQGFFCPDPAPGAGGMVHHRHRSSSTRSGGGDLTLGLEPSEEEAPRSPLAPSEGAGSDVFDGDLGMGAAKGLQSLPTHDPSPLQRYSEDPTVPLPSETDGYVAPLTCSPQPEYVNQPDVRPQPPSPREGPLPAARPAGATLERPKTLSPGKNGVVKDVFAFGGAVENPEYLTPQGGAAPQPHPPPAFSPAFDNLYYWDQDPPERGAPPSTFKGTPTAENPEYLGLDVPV
# Chain of Epidermal growth factor receptor (Homo sapiens), P00533 [T790M] (P00533 whole entry T790M): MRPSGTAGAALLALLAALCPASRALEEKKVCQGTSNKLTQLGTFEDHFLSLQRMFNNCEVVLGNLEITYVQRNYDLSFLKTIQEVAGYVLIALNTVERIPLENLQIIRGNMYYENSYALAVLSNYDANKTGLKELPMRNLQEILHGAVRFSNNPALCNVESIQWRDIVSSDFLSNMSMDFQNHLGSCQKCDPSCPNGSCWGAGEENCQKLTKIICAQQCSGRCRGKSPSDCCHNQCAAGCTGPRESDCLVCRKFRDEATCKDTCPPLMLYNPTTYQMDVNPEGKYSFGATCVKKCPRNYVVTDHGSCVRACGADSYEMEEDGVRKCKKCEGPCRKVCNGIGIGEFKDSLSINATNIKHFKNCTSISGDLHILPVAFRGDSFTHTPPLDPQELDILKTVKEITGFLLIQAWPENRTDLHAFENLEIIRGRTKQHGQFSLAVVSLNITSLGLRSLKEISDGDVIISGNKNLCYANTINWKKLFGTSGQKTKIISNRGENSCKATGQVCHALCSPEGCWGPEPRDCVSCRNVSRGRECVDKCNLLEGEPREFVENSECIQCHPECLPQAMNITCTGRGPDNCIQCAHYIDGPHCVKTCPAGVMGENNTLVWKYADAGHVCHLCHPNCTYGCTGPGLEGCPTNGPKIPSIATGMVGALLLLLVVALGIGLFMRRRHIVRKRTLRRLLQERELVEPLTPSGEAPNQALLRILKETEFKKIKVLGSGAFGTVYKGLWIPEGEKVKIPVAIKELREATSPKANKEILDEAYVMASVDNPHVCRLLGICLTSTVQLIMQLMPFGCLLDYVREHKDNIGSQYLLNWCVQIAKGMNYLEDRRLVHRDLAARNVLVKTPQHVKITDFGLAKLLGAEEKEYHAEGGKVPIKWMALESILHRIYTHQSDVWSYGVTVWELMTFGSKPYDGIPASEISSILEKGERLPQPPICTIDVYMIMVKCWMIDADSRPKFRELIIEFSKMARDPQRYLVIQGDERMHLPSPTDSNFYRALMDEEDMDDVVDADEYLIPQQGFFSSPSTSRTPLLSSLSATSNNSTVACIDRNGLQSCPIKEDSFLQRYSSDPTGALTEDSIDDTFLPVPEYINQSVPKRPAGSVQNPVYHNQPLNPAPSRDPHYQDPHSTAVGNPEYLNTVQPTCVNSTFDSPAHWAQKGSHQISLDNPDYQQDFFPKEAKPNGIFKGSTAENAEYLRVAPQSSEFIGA
# T1 sequence (P00533 whole entry): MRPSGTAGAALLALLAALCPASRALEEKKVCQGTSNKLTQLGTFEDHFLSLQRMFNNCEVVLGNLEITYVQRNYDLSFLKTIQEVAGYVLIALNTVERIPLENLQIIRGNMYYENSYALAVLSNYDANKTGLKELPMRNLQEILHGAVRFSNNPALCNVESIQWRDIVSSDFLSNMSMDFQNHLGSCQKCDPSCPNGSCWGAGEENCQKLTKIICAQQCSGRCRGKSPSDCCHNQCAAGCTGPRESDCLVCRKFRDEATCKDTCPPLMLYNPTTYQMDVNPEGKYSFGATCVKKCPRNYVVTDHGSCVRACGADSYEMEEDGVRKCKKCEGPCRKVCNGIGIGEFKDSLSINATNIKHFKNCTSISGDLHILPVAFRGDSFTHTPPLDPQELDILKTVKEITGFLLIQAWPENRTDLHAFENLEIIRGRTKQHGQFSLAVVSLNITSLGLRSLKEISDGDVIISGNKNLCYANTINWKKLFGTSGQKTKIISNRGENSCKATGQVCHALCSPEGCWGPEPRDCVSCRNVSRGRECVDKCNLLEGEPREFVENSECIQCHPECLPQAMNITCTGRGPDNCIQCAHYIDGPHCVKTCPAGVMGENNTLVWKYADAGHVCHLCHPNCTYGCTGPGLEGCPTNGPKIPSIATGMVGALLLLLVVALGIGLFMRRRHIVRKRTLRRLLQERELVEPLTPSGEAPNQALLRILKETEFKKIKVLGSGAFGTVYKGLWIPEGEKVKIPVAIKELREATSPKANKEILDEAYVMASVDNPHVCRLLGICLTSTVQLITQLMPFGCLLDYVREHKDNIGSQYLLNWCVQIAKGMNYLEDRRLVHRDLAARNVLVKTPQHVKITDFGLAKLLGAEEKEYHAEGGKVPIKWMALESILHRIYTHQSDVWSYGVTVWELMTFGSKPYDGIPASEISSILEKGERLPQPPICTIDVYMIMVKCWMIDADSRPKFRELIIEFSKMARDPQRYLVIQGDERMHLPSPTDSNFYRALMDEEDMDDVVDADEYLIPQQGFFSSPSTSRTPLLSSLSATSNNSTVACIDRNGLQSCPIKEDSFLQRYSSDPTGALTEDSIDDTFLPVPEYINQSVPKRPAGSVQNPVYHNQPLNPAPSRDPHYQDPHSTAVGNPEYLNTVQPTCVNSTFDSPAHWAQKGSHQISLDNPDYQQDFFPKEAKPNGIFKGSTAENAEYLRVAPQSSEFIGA
Compound,pIC50 (MDA-MB-361 [1]),pIC50 (A-431),pIC50 (NCI-H1975 [2]),pIC50 (SK-BR-3),pIC50 [4],pIC50 [5],other results
CS(=O)(=O)CCNCc1ccc(-c2ccc3ncnc(Nc4ccc(OCc5cccc(F)c5)c(Cl)c4)c3c2)o1,4.86,5.77,4.94,6.77,–,–,–
CCOC(=O)Nc1ccc(-c2cc3c(Nc4ccc(Oc5cccc(C(F)(F)F)c5)c(Cl)c4)ncnc3s2)cc1,< 4.70,4.77,–,–,–,–,–
Nc1ccc(-c2cc3c(Nc4ccc(Oc5cccc(C(F)(F)F)c5)c(Cl)c4)ncnc3s2)cc1,5.23,4.94,4.86,5.22,7.67,5.82,inhibition [3]: Active; inhibition [6]: Active; inhibition [7]: Active; inhibition [8]: Dose-dependent effect
CC(C)/C=C/C(=O)Nc1ccc(-c2cc3c(Nc4ccc(Oc5cccc(C(F)(F)F)c5)c(Cl)c4)ncnc3s2)cc1,< 4.70,6.64,–,–,–,–,–
O=C(Nc1ccc(-c2cc3c(Nc4ccc(Oc5cccc(C(F)(F)F)c5)c(Cl)c4)ncnc3s2)cc1)NC1CC1,5.42,5.63,–,–,6.95,4.43,–
O=[N+]([O-])c1ccc(-c2cc3c(NCc4ccccc4)ncnc3s2)cc1,< 4.70,5.31,–,–,–,–,–
Nc1ccc(-c2cc3c(NCc4ccccc4)ncnc3s2)cc1,< 4.70,< 4.70,–,–,–,–,–
O=C(NCCN1CCOCC1)Nc1ccc(-c2cc3c(Nc4ccc(Oc5cccc(C(F)(F)F)c5)c(Cl)c4)ncnc3s2)cc1,5.46,5.84,5.38,5.32,7.04,5.92,inhibition [9]: Dose-dependent effect; inhibition [10]: Dose-dependent effect; inhibition [11]: Active; inhibition [12]: Active; inhibition [13]: Active; Activity (NCI-H1975 [14]): Active; inhibition [15]: Active; inhibition [16]: Active; inhibition [17]: Dose-dependent effect; inhibition [18]: Active; Activity (NCI-H1975 [19]): Active; inhibition [8]: Dose-dependent effect; inhibition [20]: Active; Activity (MDA-MB-361 [21]): Dose-dependent effect
O=[N+]([O-])c1ccc(-c2cc3c(Nc4ccc(Oc5cccc(C(F)(F)F)c5)c(Cl)c4)ncnc3s2)cc1,5.44,5.76,–,–,–,–,–
O=[N+]([O-])c1ccc(-c2cc3c(Nc4ccc5c(cnn5Cc5ccccc5)c4)ncnc3s2)cc1,< 4.70,< 4.70,–,–,–,–,–
CC(=O)Nc1ccc(-c2cc3c(Nc4ccc(Oc5cccc(C(F)(F)F)c5)c(Cl)c4)ncnc3s2)cc1,4.98,4.98,4.90,5.33,7.32,6.06,inhibition [22]: Active; inhibition [23]: Active; inhibition [24]: Active
CS(=O)(=O)Nc1ccc(-c2cc3c(Nc4ccc(Oc5cccc(C(F)(F)F)c5)c(Cl)c4)ncnc3s2)cc1,5.01,5.28,–,–,–,4.72,–
O=C(O)/C=C\C(=O)Nc1ccc(-c2cc3c(Nc4ccc(Oc5cccc(C(F)(F)F)c5)c(Cl)c4)ncnc3s2)cc1,< 4.70,< 4.70,–,–,–,–,–
